What was measured:
Set-up in all cases: dose 5 mg/kg, route oral
Settings in all cases: in vivo
[1] = Biodistribution in Sprague-Dawley rat cervical lymph node at 5 mg/kg, po after 24 hrs; assay type: ADME, organism-based
How it was run: (§1)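 Male SD rats (n = 4 per group) were dosed orally with [¹⁴C]-labelled prodrug at 5 mg/kg. Animals were killed 3 or 24 h after dosing. Harvested tissues, blood and plasma were processed and analysed directly for radioactivity by liquid scintillation counting.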

Plasma [2] = assay: Biodistribution in Sprague-Dawley rat plasma at 5 mg/kg, po after 24 hrs; assay type: ADME, organism-based; how it was run: as §1
Pancreas [3] = assay: Biodistribution in Sprague-Dawley rat pancreas at 5 mg/kg, po after 24 hrs; assay type: ADME, organism-based; how it was run: as §1
[4] = Biodistribution in Sprague-Dawley rat pituitary gland at 5 mg/kg, po after 3 hrs; assay type: ADME, organism-based; how it was run: as §1
Testes [5] = assay: Biodistribution in Sprague-Dawley rat testes at 5 mg/kg, po after 24 hrs; assay type: ADME, organism-based, Testis
How it was run: (§2)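 Male SD rats (n = 4 per group) were given [¹⁴C]-labelled compound at 5 mg/kg per os. They were killed 3 and 24 h after dosing. Harvested tissues were processed and radioactivity was measured directly by liquid scintillation counting.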

Zone of skin [6] = assay: Biodistribution in Sprague-Dawley rat skin at 5 mg/kg, po after 3 hrs; assay type: ADME, organism-based; how it was run: as §1
Muscle tissue [7] = assay: Biodistribution in Sprague-Dawley rat muscle at 5 mg/kg, po after 3 hrs; assay type: ADME, organism-based; how it was run: as §1
Thyroid gland [8] = assay: Biodistribution in Sprague-Dawley rat thyroid at 5 mg/kg, po after 3 hrs; assay type: ADME, organism-based; how it was run: as §2
Liver [9] = assay: Biodistribution in Sprague-Dawley rat liver at 5 mg/kg, po after 24 hrs; assay type: ADME, organism-based; how it was run: as §1
[10] = Biodistribution in Sprague-Dawley rat urinary bladder at 5 mg/kg, po after 3 hrs; assay type: ADME, organism-based; how it was run: as §2
[11] = Biodistribution in Sprague-Dawley rat femur bone at 5 mg/kg, po after 24 hrs; assay type: ADME, organism-based, Bone element; how it was run: as §1
Adrenal gland [12] = assay: Biodistribution in Sprague-Dawley rat adrenal gland at 5 mg/kg, po after 3 hrs; assay type: ADME, organism-based; how it was run: as §1
Prostate gland [13] = assay: Biodistribution in Sprague-Dawley rat prostate at 5 mg/kg, po after 24 hrs; assay type: ADME, organism-based; how it was run: as §1
[14] = Biodistribution in Sprague-Dawley rat small intestine C&W at 5 mg/kg, po after 3 hrs; assay type: ADME, organism-based; how it was run: as §1
[15] = Biodistribution in Sprague-Dawley rat mesenteric lymph at 5 mg/kg, po after 24 hrs; assay type: ADME, organism-based, Mesenteric lymph node; how it was run: as §1
[16] = Biodistribution in Sprague-Dawley rat mesenteric lymph at 5 mg/kg, po after 3 hrs; assay type: ADME, organism-based, Mesenteric lymph node; how it was run: as §1
Heart [17] = assay: Biodistribution in Sprague-Dawley rat heart at 5 mg/kg, po after 24 hrs; assay type: ADME, organism-based; how it was run: as §1
[18] = Biodistribution in Sprague-Dawley rat stomach C&W at 5 mg/kg, po after 24 hrs; assay type: ADME, organism-based; how it was run: as §2
Blood [19] = assay: Biodistribution in Sprague-Dawley rat blood at 5 mg/kg, po after 3 hrs; assay type: ADME, organism-based; how it was run: as §1
Blood [20] = assay: Biodistribution in Sprague-Dawley rat blood at 5 mg/kg, po after 24 hrs; assay type: ADME, organism-based; how it was run: as §1
Spleen [21] = assay: Biodistribution in Sprague-Dawley rat spleen at 5 mg/kg, po after 24 hrs; assay type: ADME, organism-based; how it was run: as §1
Liver [22] = assay: Biodistribution in Sprague-Dawley rat liver at 5 mg/kg, po after 3 hrs; assay type: ADME, organism-based; how it was run: as §1
[23] = Biodistribution in Sprague-Dawley rat small intestine at 5 mg/kg, po after 24 hrs; assay type: ADME, organism-based; how it was run: as §1
Lung [24] = assay: Biodistribution in Sprague-Dawley rat lung at 5 mg/kg, po after 24 hrs; assay type: ADME, organism-based; how it was run: as §1
Thyroid gland [25] = assay: Biodistribution in Sprague-Dawley rat thyroid at 5 mg/kg, po after 24 hrs; assay type: ADME, organism-based; how it was run: as §2
Kidney [26] = assay: Biodistribution in Sprague-Dawley rat kidney at 5 mg/kg, po after 24 hrs; assay type: ADME, organism-based; how it was run: as §1
Thymus [27] = assay: Biodistribution in Sprague-Dawley rat thymus at 5 mg/kg, po after 3 hrs; assay type: ADME, organism-based; how it was run: as §2
[28] = Biodistribution in Sprague-Dawley rat eyes at 5 mg/kg, po after 3 hrs; assay type: ADME, organism-based, Eye; how it was run: as §1
[29] = Biodistribution in Sprague-Dawley rat pituitary gland at 5 mg/kg, po after 24 hrs; assay type: ADME, organism-based; how it was run: as §1
[30] = Biodistribution in Sprague-Dawley rat small intestine C&W at 5 mg/kg, po after 24 hrs; assay type: ADME, organism-based; how it was run: as §1
Adrenal gland [31] = assay: Biodistribution in Sprague-Dawley rat adrenal gland at 5 mg/kg, po after 24 hrs; assay type: ADME, organism-based; how it was run: as §1
[32] = Biodistribution in Sprague-Dawley rat eyes at 5 mg/kg, po after 24 hrs; assay type: ADME, organism-based, Eye; how it was run: as §1
[33] = Biodistribution in Sprague-Dawley rat stomach at 5 mg/kg, po after 3 hrs; assay type: ADME, organism-based; how it was run: as §2
Testes [34] = assay: Biodistribution in Sprague-Dawley rat testes at 5 mg/kg, po after 3 hrs; assay type: ADME, organism-based, Testis; how it was run: as §2
Plasma [35] = assay: Biodistribution in Sprague-Dawley rat plasma at 5 mg/kg, po after 3 hrs; assay type: ADME, organism-based; how it was run: as §1
Kidney [36] = assay: Biodistribution in Sprague-Dawley rat kidney at 5 mg/kg, po after 3 hrs; assay type: ADME, organism-based; how it was run: as §1
[37] = Biodistribution in Sprague-Dawley rat small intestine at 5 mg/kg, po after 3 hrs; assay type: ADME, organism-based; how it was run: as §1
[38] = Biodistribution in Sprague-Dawley rat large intestine at 5 mg/kg, po after 3 hrs; assay type: ADME, organism-based
How it was run: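 Male SD rats (n = 4 per group) were given a single oral dose of [¹⁴C]-labelled prodrug at 5 mg/kg. They were killed at 3 and 24 h after dosing. Harvested tissues were processed and analysed directly by liquid scintillation counting to give tissue radioactivity concentrations.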

[39] = Biodistribution in Sprague-Dawley rat epididymal fat at 5 mg/kg, po after 24 hrs; assay type: ADME, organism-based, Adipose tissue; how it was run: as §1
Brain [40] = assay: Biodistribution in Sprague-Dawley rat brain at 5 mg/kg, po after 24 hrs; assay type: ADME, organism-based; how it was run: as §1
[41] = Biodistribution in Sprague-Dawley rat femur bone at 5 mg/kg, po after 3 hrs; assay type: ADME, organism-based, Bone element; how it was run: as §1
[42] = Biodistribution in Sprague-Dawley rat stomach C&W at 5 mg/kg, po after 3 hrs; assay type: ADME, organism-based; how it was run: as §2
Prostate gland [43] = assay: Biodistribution in Sprague-Dawley rat prostate at 5 mg/kg, po after 3 hrs; assay type: ADME, organism-based; how it was run: as §1
[44] = Biodistribution in Sprague-Dawley rat urinary bladder at 5 mg/kg, po after 24 hrs; assay type: ADME, organism-based; how it was run: as §2
[45] = Biodistribution in Sprague-Dawley rat epididymal fat at 5 mg/kg, po after 3 hrs; assay type: ADME, organism-based, Adipose tissue; how it was run: as §1
[46] = Biodistribution in Sprague-Dawley rat cervical lymph node at 5 mg/kg, po after 3 hrs; assay type: ADME, organism-based; how it was run: as §1
[47] = Biodistribution in Sprague-Dawley rat bone marrow at 5 mg/kg, po after 3 hrs; assay type: ADME, organism-based; how it was run: as §1
[48] = Biodistribution in Sprague-Dawley rat bone marrow at 5 mg/kg, po after 24 hrs; assay type: ADME, organism-based; how it was run: as §1
Thymus [49] = assay: Biodistribution in Sprague-Dawley rat thymus at 5 mg/kg, po after 24 hrs; assay type: ADME, organism-based; how it was run: as §2
[50] = Biodistribution in Sprague-Dawley rat stomach at 5 mg/kg, po after 24 hrs; assay type: ADME, organism-based; how it was run: as §2
Pancreas [51] = assay: Biodistribution in Sprague-Dawley rat pancreas at 5 mg/kg, po after 3 hrs; assay type: ADME, organism-based; how it was run: as §1
Lung [52] = assay: Biodistribution in Sprague-Dawley rat lung at 5 mg/kg, po after 3 hrs; assay type: ADME, organism-based; how it was run: as §1
[53] = Biodistribution in Sprague-Dawley rat large intestine C&W at 5 mg/kg, po after 3 hrs; assay type: ADME, organism-based; how it was run: as §1
Heart [54] = assay: Biodistribution in Sprague-Dawley rat heart at 5 mg/kg, po after 3 hrs; assay type: ADME, organism-based; how it was run: as §1
[55] = Biodistribution in Sprague-Dawley rat large intestine C&W at 5 mg/kg, po after 24 hrs; assay type: ADME, organism-based; how it was run: as §1
Spleen [56] = assay: Biodistribution in Sprague-Dawley rat spleen at 5 mg/kg, po after 3 hrs; assay type: ADME, organism-based; how it was run: as §2
Muscle tissue [57] = assay: Biodistribution in Sprague-Dawley rat muscle at 5 mg/kg, po after 24 hrs; assay type: ADME, organism-based; how it was run: as §1
Zone of skin [58] = assay: Biodistribution in Sprague-Dawley rat skin at 5 mg/kg, po after 24 hrs; assay type: ADME, organism-based; how it was run: as §1
[59] = Biodistribution in Sprague-Dawley rat large intestine at 5 mg/kg, po after 24 hrs; assay type: ADME, organism-based; how it was run: as §1
Brain [60] = assay: Biodistribution in Sprague-Dawley rat brain at 5 mg/kg, po after 3 hrs; assay type: ADME, organism-based; how it was run: as §1

Drug uptake [1]: 0.03 nmol/g
Drug uptake (Plasma [2]): 0.05 nmol/g
Drug uptake (Pancreas [3]): 0.25 nmol/g
Drug uptake [4]: 0.09 nmol/g
Drug uptake (Testes [5]): 0.04 nmol/g
Drug uptake (Zone of skin [6]): 0.08 nmol/g
Drug uptake (Muscle tissue [7]): 0.07 nmol/g
Drug uptake (Thyroid gland [8]): 0.2 nmol/g
Drug uptake (Liver [9]): 3.67 nmol/g
Drug uptake [10]: 0.18 nmol/g
Drug uptake [11]: 0.02 nmol/g
Drug uptake (Adrenal gland [12]): 0.77 nmol/g
Drug uptake (Prostate gland [13]): 0.03 nmol/g
Drug uptake [14]: 39.69 nmol/g
Drug uptake [15]: 0.05 nmol/g
Drug uptake [16]: 16.61 nmol/g
Drug uptake (Heart [17]): 0.05 nmol/g
Drug uptake [18]: 0.06 nmol/g
Drug uptake (Blood [19]): 0.12 nmol/g
Drug uptake (Blood [20]): 0.05 nmol/g
Drug uptake (Spleen [21]): 0.01 nmol/g
Drug uptake (Liver [22]): 6.67 nmol/g
Drug uptake [23]: 0.4 nmol/g
Drug uptake (Lung [24]): 0.04 nmol/g
Drug uptake (Thyroid gland [25]): 0.03 nmol/g
Drug uptake (Kidney [26]): 0.14 nmol/g
Drug uptake (Thymus [27]): 0.09 nmol/g
Drug uptake [28]: 0.04 nmol/g
Drug uptake [29]: 0.02 nmol/g
Drug uptake [30]: 0.2 nmol/g
Drug uptake (Adrenal gland [31]): 0.09 nmol/g
Drug uptake [32]: 0.01 nmol/g
Drug uptake [33]: 76.96 nmol/g
Drug uptake (Testes [34]): 0.03 nmol/g
Drug uptake (Plasma [35]): 0.15 nmol/g
Drug uptake (Kidney [36]): 0.48 nmol/g
Drug uptake [37]: 28.56 nmol/g
Drug uptake [38]: 1.23 nmol/g
Drug uptake [39]: 0.55 nmol/g
Drug uptake (Brain [40]): 0.01 nmol/g
Drug uptake [41]: 0.14 nmol/g
Drug uptake [42]: 24.52 nmol/g
Drug uptake (Prostate gland [43]): 0.12 nmol/g
Drug uptake [44]: 0.05 nmol/g
Drug uptake [45]: 0.15 nmol/g
Drug uptake [46]: 0.12 nmol/g
Drug uptake [47]: 0.06 nmol/g
Drug uptake [48]: 0.01 nmol/g
Drug uptake (Thymus [49]): 0.01 nmol/g
Drug uptake [50]: 0.22 nmol/g
Drug uptake (Pancreas [51]): 0.25 nmol/g
Drug uptake (Lung [52]): 0.31 nmol/g
Drug uptake [53]: 4.68 nmol/g
Drug uptake (Heart [54]): 0.36 nmol/g
Drug uptake [55]: 2.5 nmol/g
Drug uptake (Spleen [56]): 2.57 nmol/g
Drug uptake (Muscle tissue [57]): 0.01 nmol/g
Drug uptake (Zone of skin [58]): 0.15 nmol/g
Drug uptake [59]: 0.64 nmol/g
Drug uptake (Brain [60]): 0.03 nmol/g
SMILES: Cc1cc(OCP2(=O)OCC[C@@H](c3cccc(Cl)c3)O2)cc([14CH3])c1Cc1ccc(O)c(C(C)C)c1 (stereo not given in full)
